From ChEMBL document CHEMBL2429834, “Potent histone deacetylase inhibitors derived from 4-(aminomethyl)-N-hydroxybenzamide with high selectivity for the HDAC6 isoform” (J Med Chem, 2013)
≈ marks a conversion by molar mass, not a printed value.

Legend:
Histone deacetylase 11 = target: T1, Histone deacetylase 11 (Homo sapiens, UniProt Q96DB2); experiment: Inhibition of full length N-terminal GST-tagged recombinant human HDAC11 expressed in baculovirus using Arg-His-Lys-Lys (Ac) as substrate after 1 hr by fluorescence plate reader analysis
T1 sequence (Q96DB2 whole entry): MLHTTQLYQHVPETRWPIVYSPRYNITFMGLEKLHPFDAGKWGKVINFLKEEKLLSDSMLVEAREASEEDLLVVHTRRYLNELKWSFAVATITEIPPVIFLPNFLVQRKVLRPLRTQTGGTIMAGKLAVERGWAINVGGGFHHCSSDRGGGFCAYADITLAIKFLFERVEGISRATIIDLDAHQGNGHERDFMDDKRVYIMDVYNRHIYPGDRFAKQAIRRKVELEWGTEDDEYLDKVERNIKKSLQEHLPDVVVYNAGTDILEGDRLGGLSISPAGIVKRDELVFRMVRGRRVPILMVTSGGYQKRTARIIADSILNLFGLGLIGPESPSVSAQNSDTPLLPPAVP

[1] = target: T2, Protein deacetylase HDAC6 (Homo sapiens) (UniProt Q9UBN7); experiment: Inhibition of HDAC6 in human HeLa cells assessed as inhibition of acetyl histone hydrolysis at 10 uM after 24 hrs by immunofluorescence assay relative to control; type: cell-based
T2 sequence (whole entry): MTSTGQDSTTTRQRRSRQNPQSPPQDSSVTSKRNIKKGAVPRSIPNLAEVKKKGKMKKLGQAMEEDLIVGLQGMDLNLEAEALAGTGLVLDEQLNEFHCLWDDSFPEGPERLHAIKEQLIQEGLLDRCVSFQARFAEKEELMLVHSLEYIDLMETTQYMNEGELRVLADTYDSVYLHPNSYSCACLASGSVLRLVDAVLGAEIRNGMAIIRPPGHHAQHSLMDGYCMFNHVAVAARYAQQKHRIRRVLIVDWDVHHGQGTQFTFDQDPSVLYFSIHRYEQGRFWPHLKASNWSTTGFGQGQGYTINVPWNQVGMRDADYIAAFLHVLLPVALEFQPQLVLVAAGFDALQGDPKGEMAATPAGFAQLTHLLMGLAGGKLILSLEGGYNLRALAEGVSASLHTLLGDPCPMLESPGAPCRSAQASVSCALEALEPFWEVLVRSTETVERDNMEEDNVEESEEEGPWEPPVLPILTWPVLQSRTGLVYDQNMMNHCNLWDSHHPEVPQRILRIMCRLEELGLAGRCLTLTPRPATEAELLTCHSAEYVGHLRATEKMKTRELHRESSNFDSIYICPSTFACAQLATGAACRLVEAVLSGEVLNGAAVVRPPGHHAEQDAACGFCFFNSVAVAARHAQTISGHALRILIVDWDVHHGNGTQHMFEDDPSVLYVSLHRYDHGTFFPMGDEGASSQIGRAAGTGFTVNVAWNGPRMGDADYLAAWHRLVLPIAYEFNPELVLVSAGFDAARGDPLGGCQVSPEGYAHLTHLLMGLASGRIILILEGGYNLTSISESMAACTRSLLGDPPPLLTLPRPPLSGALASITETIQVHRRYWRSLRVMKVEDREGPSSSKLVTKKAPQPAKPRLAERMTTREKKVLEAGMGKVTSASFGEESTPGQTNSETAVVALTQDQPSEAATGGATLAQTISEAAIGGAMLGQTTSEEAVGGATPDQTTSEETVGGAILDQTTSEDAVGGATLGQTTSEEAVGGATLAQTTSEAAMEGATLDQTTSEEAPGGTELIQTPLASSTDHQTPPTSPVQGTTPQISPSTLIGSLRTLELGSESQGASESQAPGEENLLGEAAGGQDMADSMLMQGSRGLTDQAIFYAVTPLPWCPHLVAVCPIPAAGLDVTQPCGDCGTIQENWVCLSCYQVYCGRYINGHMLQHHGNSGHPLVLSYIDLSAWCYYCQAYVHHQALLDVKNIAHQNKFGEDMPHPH
Summary of the method: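 HeLa cells (8000/well, MEM with 10% FBS) given compound 24 h (histone) or 6 h (tubulin). Fixed in 4% paraformaldehyde, permeabilized with 0.5% Triton X-100, stained with anti-acetyl-lysine or anti-acetyl-tubulin and Alexa 488 secondary plus Hoechst. Imaged at nine sites per well, 20×; percent inhibition relative to 0.2% DMSO controls.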

[2] = target: T3, Matrix metalloproteinase-17 (Homo sapiens) (UniProt Q9ULZ9); experiment: Inhibition of MMP4 (unknown origin)
T3 sequence (whole entry): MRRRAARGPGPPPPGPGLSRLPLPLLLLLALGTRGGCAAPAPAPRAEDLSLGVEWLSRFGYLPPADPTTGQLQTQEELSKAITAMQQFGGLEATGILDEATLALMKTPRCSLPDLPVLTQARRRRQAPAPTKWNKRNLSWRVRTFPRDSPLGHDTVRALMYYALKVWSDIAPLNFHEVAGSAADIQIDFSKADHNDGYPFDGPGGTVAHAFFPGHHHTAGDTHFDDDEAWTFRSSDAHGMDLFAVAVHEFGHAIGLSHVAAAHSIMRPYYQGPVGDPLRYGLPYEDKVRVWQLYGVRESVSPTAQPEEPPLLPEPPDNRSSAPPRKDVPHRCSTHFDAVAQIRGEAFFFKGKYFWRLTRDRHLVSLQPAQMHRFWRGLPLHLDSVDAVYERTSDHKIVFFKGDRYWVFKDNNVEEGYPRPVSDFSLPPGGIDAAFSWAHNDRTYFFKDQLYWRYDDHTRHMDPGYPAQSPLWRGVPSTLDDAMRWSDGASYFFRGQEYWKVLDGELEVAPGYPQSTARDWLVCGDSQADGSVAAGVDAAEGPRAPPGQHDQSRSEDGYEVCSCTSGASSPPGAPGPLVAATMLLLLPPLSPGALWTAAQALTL

[3] = target: Matrix metalloproteinase-9 (Homo sapiens) (UniProt P14780); experiment: Inhibition of MMP9 (unknown origin)
Sequence of Matrix metalloproteinase-9 (Homo sapiens) (P14780 whole entry): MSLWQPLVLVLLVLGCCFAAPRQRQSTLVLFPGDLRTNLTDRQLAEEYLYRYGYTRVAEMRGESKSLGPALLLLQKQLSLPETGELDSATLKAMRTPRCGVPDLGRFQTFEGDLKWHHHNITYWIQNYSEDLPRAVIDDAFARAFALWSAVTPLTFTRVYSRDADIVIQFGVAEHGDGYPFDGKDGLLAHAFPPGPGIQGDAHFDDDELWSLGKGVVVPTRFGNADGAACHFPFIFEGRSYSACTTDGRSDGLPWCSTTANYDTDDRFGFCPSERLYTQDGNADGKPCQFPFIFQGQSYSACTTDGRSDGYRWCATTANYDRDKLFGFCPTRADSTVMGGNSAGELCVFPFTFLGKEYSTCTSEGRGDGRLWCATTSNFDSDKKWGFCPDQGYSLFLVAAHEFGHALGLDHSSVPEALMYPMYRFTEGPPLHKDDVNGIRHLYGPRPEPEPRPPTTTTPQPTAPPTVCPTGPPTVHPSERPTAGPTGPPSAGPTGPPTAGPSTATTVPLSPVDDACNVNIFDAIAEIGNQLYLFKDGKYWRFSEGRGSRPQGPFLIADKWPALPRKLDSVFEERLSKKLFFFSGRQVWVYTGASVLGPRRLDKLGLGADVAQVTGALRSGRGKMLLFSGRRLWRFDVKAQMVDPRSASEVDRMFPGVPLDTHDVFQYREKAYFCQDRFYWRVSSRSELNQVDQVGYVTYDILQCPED

[4] = Aqueous thermodynamic solubility of the compound in potassium phosphate monobasic buffer at pH 7.5 after 24 hrs by LC-MS analysis; type: physicochemical; conditions: read-out: Therm_solubility
[5] = Permeability in human Caco2 cells at pH 7.4; type: ADME, cell-based; conditions: Caco-2, pH 7.4, read-out: permeability
[6] = target: 72 kDa type IV collagenase (Homo sapiens) (UniProt P08253); experiment: Inhibition of MMP2 (unknown origin)
Sequence of 72 kDa type IV collagenase (Homo sapiens) (P08253 110-660 limits assumed): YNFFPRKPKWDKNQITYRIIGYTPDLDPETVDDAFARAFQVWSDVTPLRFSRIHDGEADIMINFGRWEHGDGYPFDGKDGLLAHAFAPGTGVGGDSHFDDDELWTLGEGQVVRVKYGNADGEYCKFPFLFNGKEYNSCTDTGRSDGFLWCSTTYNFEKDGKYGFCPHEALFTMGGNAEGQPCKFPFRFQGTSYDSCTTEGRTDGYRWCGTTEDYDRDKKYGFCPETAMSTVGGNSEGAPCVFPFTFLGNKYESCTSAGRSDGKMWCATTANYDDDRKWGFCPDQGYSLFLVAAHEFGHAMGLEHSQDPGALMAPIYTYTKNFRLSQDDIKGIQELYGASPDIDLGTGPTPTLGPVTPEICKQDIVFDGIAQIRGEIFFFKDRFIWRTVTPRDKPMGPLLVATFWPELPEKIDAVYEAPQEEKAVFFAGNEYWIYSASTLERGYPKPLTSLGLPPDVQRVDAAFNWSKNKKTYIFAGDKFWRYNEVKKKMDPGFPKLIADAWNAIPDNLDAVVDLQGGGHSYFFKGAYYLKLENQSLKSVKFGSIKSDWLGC

[7] = Efflux ratio of permeability in human Caco2 cells at pH 7.4; type: ADME, cell-based; conditions: Caco-2, pH 7.4

Cn1cccc1C(=O)N1Cc2ccc(C(=O)NO)cc2C1
IC50 (Histone deacetylase 11): > 50 µM

Cn1cccc1C(=O)NCc1ccc(C(=O)NO)cc1
inhibition [1]: 26%

Cn1cccc1C(=O)N1CCCc2cc(C(=O)NO)ccc2C1
IC50 (Histone deacetylase 11): > 50 µM

CC(C)(C)C(=O)N1CCc2cc(C(=O)NO)ccc2C1
IC50 (Histone deacetylase 11): > 50 µM

CC(C)(C)C(=O)N1Cc2ccc(C(=O)NO)cc2C1
IC50 (Histone deacetylase 11): > 50 µM

Cn1cccc1C(=O)N1CCc2cc(C(=O)NO)ccc2C1
INH [2]: > 100 µM
INH [3]: > 100 µM
solubility thermodynamic at 24 h [4]: 2000 µM (≈ 599 µg/mL)
Papp [5]: 22 ×10⁻⁶ cm/s
INH [6]: > 100 µM
IC50 (Histone deacetylase 11): > 50 µM
efflux ratio [7]: 1.5
